# Data: ChEMBL document CHEMBL4270576, “Discovery of a benzenesulfonamide-based dual inhibitor of microsomal prostaglandin E2 synthase-1 and 5-lipoxygenase that favorably modulates lipid mediator biosynthesis in inflammation” (Eur J Med Chem, 2018)
# How the values were obtained:
# [1] = molecular target: T1, Prostaglandin E synthase (Homo sapiens) (UniProt O14684); test: Inhibition of mPGES-1 isolated from microsomes of interleukin-1 beta-stimulated human A549 cells assessed as residual activity at 10 uM using PGH2 as substrate preincubated for 15 mins followed by substrate addition measured after 1 min by RP-HPLC analysis
# T1 sequence (whole entry): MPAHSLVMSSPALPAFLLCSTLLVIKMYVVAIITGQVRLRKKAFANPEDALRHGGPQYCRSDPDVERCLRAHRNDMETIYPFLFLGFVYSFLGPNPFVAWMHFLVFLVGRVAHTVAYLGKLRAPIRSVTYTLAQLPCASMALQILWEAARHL
# [2] = molecular target: T2, Polyunsaturated fatty acid 5-lipoxygenase (Homo sapiens) (UniProt P09917); test: Inhibition of 5-LO in human neutrophils using arachidonic acid as substrate assessed as residual activity preincubated for 15 mins followed by substrate addition measured after 10 mins in presence of Ca2+ ionophore A23187 by HPLC analysis
# T2 sequence (whole entry): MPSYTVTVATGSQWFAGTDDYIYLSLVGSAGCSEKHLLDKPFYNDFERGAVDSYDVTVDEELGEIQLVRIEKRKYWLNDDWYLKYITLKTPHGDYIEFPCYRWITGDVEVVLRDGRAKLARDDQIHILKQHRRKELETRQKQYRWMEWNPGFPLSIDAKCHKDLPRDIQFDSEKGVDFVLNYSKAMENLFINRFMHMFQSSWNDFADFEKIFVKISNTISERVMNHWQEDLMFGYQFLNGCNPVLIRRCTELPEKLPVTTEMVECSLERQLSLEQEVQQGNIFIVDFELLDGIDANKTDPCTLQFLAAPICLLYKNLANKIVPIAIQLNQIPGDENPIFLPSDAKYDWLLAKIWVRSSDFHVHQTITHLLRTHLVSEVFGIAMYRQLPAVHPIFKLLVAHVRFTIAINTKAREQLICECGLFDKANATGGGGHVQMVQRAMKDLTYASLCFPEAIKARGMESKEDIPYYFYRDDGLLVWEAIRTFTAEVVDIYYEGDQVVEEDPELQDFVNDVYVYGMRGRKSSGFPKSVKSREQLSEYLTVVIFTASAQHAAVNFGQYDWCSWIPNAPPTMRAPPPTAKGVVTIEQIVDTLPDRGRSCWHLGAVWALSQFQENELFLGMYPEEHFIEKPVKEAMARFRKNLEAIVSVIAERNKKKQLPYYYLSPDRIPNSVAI
# In short: (§1)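 Human neutrophils (5 × 10^6 in 1 ml PBS with 1 mg/ml glucose) pre-incubated 15 min at 37 °C with compound or 0.1% DMSO, then activated with 1 mM CaCl2 and 2.5 µM A23187, with or without 20 µM AA; 5-LO products measured after 10 min. Residual activity at 10 µM; IC50 by nonlinear regression from 4-5 concentrations; mean ± SEM, n=3-4.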
# [3] = molecular target: T2, Polyunsaturated fatty acid 5-lipoxygenase (Homo sapiens); test: Inhibition of recombinant human 5-LO expressed in Escherichia coli BL21 (DE3) using arachidonic acid as substrate assessed as residual activity preincubated for 10 mins followed by CaCl2 and substrate addition measured after 10 mins by RP-HPLC analysis
# In short: (§2)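 Human recombinant 5-LO from E. coli BL21(DE3), ATP-agarose semi-purified (0.5 µg/ml), pre-incubated with compound or 0.1% DMSO at 4 °C. It was pre-warmed 30 s at 37 °C, then started with 2 mM CaCl2 plus 20 µM AA. Stopped after 10 min with ice-cold methanol; products by RP-HPLC. Residual activity at 10 µM; IC50 from 4-5 concentrations; n=3-4.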
# Prostaglandin E synthase = molecular target: T3, Prostaglandin E synthase (Homo sapiens, UniProt O14684); test: Inhibition of mPGES-1 isolated from microsomes of interleukin-1 beta-stimulated human A549 cells using PGH2 as substrate preincubated for 15 mins followed by substrate addition measured after 1 min by RP-HPLC analysis
# T3 sequence (O14684 whole entry): T1 sequence (whole entry)
# In short: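 Microsomes from A549 cells treated with IL-1β (1 ng/ml, 72 h), diluted in 0.1 M potassium phosphate pH 7.4 with 2.5 mM glutathione. Pre-incubated 15 min with compound or DMSO, then 20 µM PGH2 (final) for 1 min at 4 °C. IC50 from 4-5 concentrations.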
# [4] = molecular target: T4, Polyunsaturated fatty acid 5-lipoxygenase (Homo sapiens, UniProt P09917); test: Inhibition of 5-LO in human neutrophils using arachidonic acid as substrate assessed as reduction in 5-LO product formation preincubated for 15 mins followed by substrate addition measured after 10 mins in presence of Ca2+ ionophore A23187 by HPLC analysis
# T4 sequence (P09917 whole entry): T2 sequence (whole entry)
# In short: as §1
# [5] = molecular target: T4, Polyunsaturated fatty acid 5-lipoxygenase; test: Inhibition of recombinant human 5-LO expressed in Escherichia coli BL21 (DE3) using arachidonic acid as substrate preincubated for 10 mins followed by CaCl2 and substrate addition measured after 10 mins by RP-HPLC analysis
# In short: as §2
Activity [1],Activity [2],Activity [3],IC50 (Prostaglandin E synthase),IC50 [4],IC50 [5],Structure (SMILES)
74.1%,84.7%,107%,–,–,–,Cc1ccc(S(=O)(=O)N(Cc2cccc(Cl)c2)c2ccc(C(=O)O)cc2)cc1
56.8%,–,110%,–,8.4 µM,–,O=C(O)c1ccc(N(Cc2ccoc2)S(=O)(=O)c2ccc(-c3ccccc3)cc2)cc1
92.5%,104%,92.7%,–,–,–,Cc1ccc(S(=O)(=O)N(Cc2cccs2)c2ccc(C(=O)O)cc2)cc1
–,–,65.6%,5.2 µM,1 µM,–,Cc1ccc(CN(c2ccc(C(=O)O)cc2)S(=O)(=O)c2ccc(-c3ccccc3)cc2)cc1
–,–,78.6%,6.2 µM,1.3 µM,–,COc1cccc(CN(c2ccc(C(=O)O)cc2)S(=O)(=O)c2ccc(-c3ccccc3)cc2)c1
–,–,61.4%,5.3 µM,3.5 µM,–,Cc1ccc(S(=O)(=O)N(Cc2ccc(Oc3ccccc3)cc2)c2ccc(C(=O)O)cc2)cc1
71.2%,83.2%,100%,–,–,–,Cc1ccc(S(=O)(=O)N(Cc2ccc(Cl)cc2)c2ccc(C(=O)O)cc2)cc1
91.3%,75.7%,81.1%,–,–,–,Cc1ccc(S(=O)(=O)N(Cc2ccccc2)c2ccc(C(=O)O)cc2)cc1
82.8%,96.7%,93.4%,–,–,–,Cc1ccc(CN(c2ccc(C(=O)O)cc2)S(=O)(=O)c2ccc(C)cc2)cc1
85.7%,75.4%,86.7%,–,–,–,Cc1ccc(S(=O)(=O)N(Cc2c(F)cccc2Cl)c2ccc(C(=O)O)cc2)cc1
90.7%,98.2%,106%,–,–,–,Cc1ccc(S(=O)(=O)N(Cc2ccsc2)c2ccc(C(=O)O)cc2)cc1
71.7%,95.2%,115%,–,–,–,Cc1ccc(S(=O)(=O)N(Cc2ccccc2Cl)c2ccc(C(=O)O)cc2)cc1
–,–,97.6%,6.3 µM,2.4 µM,–,Cc1ccc(S(=O)(=O)N(Cc2ccc(Cl)c(Cl)c2)c2ccc(C(=O)O)cc2)cc1
–,–,96.2%,4 µM,3.3 µM,–,O=C(O)c1ccc(N(Cc2ccccc2)S(=O)(=O)c2ccc(-c3ccccc3)cc2)cc1
52.6%,–,115%,–,4 µM,–,CCCCN(c1ccc(C(=O)O)cc1)S(=O)(=O)c1ccc(-c2ccccc2)cc1
52.8%,–,96.7%,–,4.8 µM,–,Cc1ccc(S(=O)(=O)N(Cc2ccc3ccccc3c2)c2ccc(C(=O)O)cc2)cc1

# Further lines, the compound ahead of its results:
Structure (SMILES),Activity [1],Activity [2],Activity [3],IC50 (Prostaglandin E synthase),IC50 [4],IC50 [5]
O=C(O)c1ccc(N(Cc2cccs2)S(=O)(=O)c2ccc(Cl)cc2)cc1,96.7%,97.2%,86.1%,–,–,–
O=C(O)c1ccc(N(CC2CCCCC2)S(=O)(=O)c2ccc(-c3ccccc3)cc2)cc1,–,–,57.5%,3.2 µM,3.4 µM,–
O=C(O)Cc1ccc(N(Cc2ccc3ccccc3c2)S(=O)(=O)c2ccc(-c3ccccc3)cc2)cc1,–,–,–,1.1 µM,3.4 µM,8.7 µM
O=C(O)c1ccc(N(Cc2cccc(Oc3ccccc3)c2)S(=O)(=O)c2ccc(-c3ccccc3)cc2)cc1,–,–,–,3.8 µM,0.3 µM,7.2 µM
O=C(O)c1ccc(N(Cc2cccs2)S(=O)(=O)c2ccc(C(=O)O)cc2)cc1,94.6%,112%,93%,–,–,–
O=C(O)c1ccc(N(CC2CCCCC2)S(=O)(=O)c2ccc(Oc3ccccc3)cc2)cc1,–,–,72%,2.6 µM,5.4 µM,–
O=C(O)c1ccc(N(Cc2ccc(OCc3ccccc3)cc2)S(=O)(=O)c2ccc(-c3ccccc3)cc2)cc1,–,–,–,6.5 µM,0.5 µM,6.6 µM
O=C(O)c1ccc(N(Cc2cccs2)S(=O)(=O)c2ccc(F)cc2)cc1,96.5%,94.6%,86.7%,–,–,–
COc1ccc(CN(c2ccc(C(=O)O)cc2)S(=O)(=O)c2ccc(C)cc2)cc1OC,95.7%,110%,93.2%,–,–,–
CCCCN(c1ccc(C(=O)O)cc1)S(=O)(=O)c1ccc(C)cc1,79.9%,112%,99.1%,–,–,–
Cc1ccc(S(=O)(=O)N(CC2CCCCC2)c2ccc(C(=O)O)cc2)cc1,91.6%,76.9%,91.4%,–,–,–
O=C(O)c1ccc(N(Cc2ccc3c(c2)OCO3)S(=O)(=O)c2ccc(-c3ccccc3)cc2)cc1,–,–,88.4%,1.9 µM,3.2 µM,–
O=C(O)c1ccc(N(Cc2cccs2)S(=O)(=O)c2ccc(-c3ccc4ccccc4c3)cc2)cc1,76.7%,69.7%,71.9%,–,–,–
O=C(O)c1ccc(N(Cc2cccc(Oc3ccccc3)c2)S(=O)(=O)c2ccc(Oc3ccccc3)cc2)cc1,–,–,–,0.8 µM,1 µM,6 µM
O=C(O)CCc1ccc(N(Cc2ccc3ccccc3c2)S(=O)(=O)c2ccc(-c3ccccc3)cc2)cc1,–,–,–,0.7 µM,1.8 µM,5.5 µM
CC(C)(C)C#Cc1ccc(S(=O)(=O)N(Cc2ccc(C(C)(C)C)cc2)c2ccc(C(=O)O)cc2)cc1,–,–,–,2.7 µM,0.9 µM,2.3 µM
CCCCCCN(c1ccc(C(=O)O)cc1)S(=O)(=O)c1ccc(-c2ccccc2)cc1,–,–,105%,1.9 µM,1.5 µM,–
Cc1ccc(S(=O)(=O)N(Cc2ccccc2)c2ccc(C(=O)NS(=O)(=O)c3ccccc3)cc2)cc1,–,80%,88.9%,2.7 µM,–,–
CCCCCCCCN(c1ccc(C(=O)O)cc1)S(=O)(=O)c1ccc(-c2ccccc2)cc1,–,–,–,5 µM,0.5 µM,5.2 µM
CC(C)(C)c1ccc(CN(c2ccc(C(=O)O)cc2)S(=O)(=O)c2ccc(-c3ccccc3)cc2)cc1,–,–,–,1.2 µM,0.3 µM,5.6 µM
Cc1ccc(S(=O)(=O)N(Cc2cccs2)c2ccc(CC(=O)O)cc2)cc1,96.4%,102%,97%,–,–,–
O=C(O)c1ccc(N(Cc2cccs2)S(=O)(=O)c2ccc(-c3ccccc3)cc2)cc1,–,–,66.4%,4.7 µM,4.4 µM,–
O=C(O)c1ccc(N(Cc2ccc3ccccc3c2)S(=O)(=O)c2ccc(-c3ccccc3)cc2)cc1,–,–,–,0.3 µM,1.1 µM,6.4 µM
CCCCCCN(c1ccc(C(=O)O)cc1)S(=O)(=O)c1ccc(C)cc1,79.9%,65.2%,86.1%,–,–,–
O=C(O)c1ccc(N(Cc2ccc3c(c2)OCCO3)S(=O)(=O)c2ccc(-c3ccccc3)cc2)cc1,–,–,117%,1.6 µM,1.1 µM,–
O=C(O)c1ccc(N(CC2CCCCC2)S(=O)(=O)c2ccc(F)cc2)cc1,88.9%,98.7%,109%,–,–,–
O=C(O)c1ccc(N(Cc2ccc3ccccc3c2)C(=O)c2ccc(-c3ccccc3)cc2)cc1,–,–,78%,2.9 µM,1.7 µM,–
CC(C)(C)c1ccc(CN(c2ccc(C(=O)O)cc2)S(=O)(=O)c2ccc(C(C)(C)C)cc2)cc1,–,–,50.2%,3.2 µM,0.7 µM,–
O=C(O)c1ccc(N(Cc2cnc3ccccc3c2)S(=O)(=O)c2ccc(-c3ccccc3)cc2)cc1,–,–,75%,4.7 µM,2.1 µM,–
